Screening data (PubChem BioAssay)
This is a sample that favours compounds with a hit; in the whole collection about 1.4% have one here.
IDE cell inh: inhibits human insulin-degrading enzyme in HEK cells | P14735 | FAbetaB cleavage, fluorescence polarization | inhibition, % at 5.59 µM | 320,000 compounds, 0.41% hits | AID 434962;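 active = percent inhibition above the average of all tested compounds plus 3 SD, set per screening campaign, cut at about 16% in these data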;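 also: IDE supplied by intact live HEK cells; FP after avidin binding of uncleaved biotin substrate so inhibition keeps polarization high; 0% = DMSO wells and 100% = 60 µM reference IDE inhibitor Ii1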
IDE cell activ: activators of human insulin-degrading enzyme in cells | activation, % at 5.96 µM | P14735 | AID 493087 | 340,000 compounds, 0.073% hits | HEK cells, FAbeta-B cleavage, fluorescence polarization; 0% vehicle, 100% cell-free pure enzyme wells;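 active = activation above the mean of all tested compounds plus 3 SD, set per screening campaign, cut at about 17% in these data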
Efflux pump mplx: inhibitors of Candida antifungal efflux pumps expressed in yeast; inhibition, % at 10 µM; S. cerevisiae Candida pump triplex, Nile Red efflux; AID 485275; 330,000 compounds, 0.44% hits;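 active = plate passing quality check with inhibition over a set limit, or well fluorescence over plate mean plus 4 SD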;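 also: Nile Red retained in pooled yeast measured as flow cytometry median fluorescence; 0% = buffer negative control and 100% = Enniatin B positive control; higher means more Nile Red kept so more efflux inhibition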
HDAC3 inh: inhibitors of human histone deacetylase 3. recombinant HDAC3, fluorogenic peptide/trypsin coupled, fluorescence. inhibition, % at 8.3 µM. 320,000 compounds, 0.15% hits; in the data active = inhibition above about 26%, passing the limit was not always enough
Target sequence (O15379 whole entry, looked up): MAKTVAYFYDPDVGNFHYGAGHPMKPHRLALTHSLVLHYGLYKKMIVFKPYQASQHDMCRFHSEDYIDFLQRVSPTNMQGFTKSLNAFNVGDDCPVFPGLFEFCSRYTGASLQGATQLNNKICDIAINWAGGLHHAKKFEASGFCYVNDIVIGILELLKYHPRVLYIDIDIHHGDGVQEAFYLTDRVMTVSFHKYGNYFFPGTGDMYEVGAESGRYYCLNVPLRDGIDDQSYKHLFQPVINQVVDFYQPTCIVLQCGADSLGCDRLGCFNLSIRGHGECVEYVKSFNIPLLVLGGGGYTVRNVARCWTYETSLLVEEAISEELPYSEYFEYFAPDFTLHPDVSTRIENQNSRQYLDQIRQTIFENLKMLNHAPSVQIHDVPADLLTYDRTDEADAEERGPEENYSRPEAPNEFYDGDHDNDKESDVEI
TbMetRS inhib: Trypanosoma brucei MetRS inhibition | purified T. brucei MetRS, ATP depletion, Kinase-Glo luminescence | 360,000 compounds, 0.4% hits | inhibition, % at 11.9 µM;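 active = inhibition above a per-plate cutoff of the control wells' mean inhibition plus 3 SD, cut at about 5.5% in these data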;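 also: 0% = DMSO wells median and 100% = median of wells with control inhibitor compound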
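Material: parasite MetRS enzyme / Replication: singlicate, one well per compound / Signal: luminescence of leftover ATP / Schedule: 2 h aminoacylation at 25 °C after 15 min preincubation / Medium: HEPES-MgCl2-KCl buffer plus DTT, spermine, BSA, pyrophosphatase / Doses: 11.9 µM single point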
Yeast superoxide: lowers age-related superoxide in aged yeast cells; S. cerevisiae aged cells, superoxide DHE fluorescence; hits give low values; superoxide response (% of plate mean), % at 10 µM; 330,000 compounds, 0.18% hits;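 active = superoxide response under a set limit, about three screen SD below normal, cut at about 65% in these data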;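 also: yeast aged for seven days with compound at 30 °C before DHE staining; 100% = average MFI of all compound-treated wells on the plate with controls excluded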
CR mimetic CP: confirmation of caloric restriction mimetics inhibiting yeast age-related superoxide; 850 compounds, 1% hits; shares compounds with Yeast superoxide; superoxide response (% of plate), % at 10 µM; AID 434994; S. cerevisiae aging, superoxide DHE fluorescence; hits give low values;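 active = superoxide signal below 65% of the plate average of sample wells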;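 also: cells aged with compound for 7 days at 30 degrees C before staining; 100% equals mean DHE fluorescence of all compound wells on the plate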
DHE fluor count: compound alters DHE oxidation or fluorescence in yeast. 850 tested, under 10 active. fluorescence response, % at 10 µM. S. cerevisiae BY4741, flow cytometry; hits give low values. shares compounds with Yeast superoxide;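 active = fluorescence response below 15%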;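 also: percent of the mean fluorescence averaged over all compound wells on the plate; lower means stronger quenching of DHE signal or ROS scavenging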
* = called active by the depositor; u = inconclusive; x = no result given; ! = a repeat was not active.

SMILES	IDE cell inh	IDE cell activ	Efflux pump mplx	HDAC3 inh	TbMetRS inhib	Yeast superoxide	CR mimetic CP	DHE fluor count
S=C(NCC1CCCO1)N1CCN(c2nc(-c3ccccc3)cs2)CC1 (stereo unspecified)	9.5	-15.1	0.1	5.6	-0.1	113.2	x	x
CCN(CC(=O)Nc1cccc(S(=O)(=O)N(C)c2ccccc2)c1)Cc1cccs1	1.5	2.9	0.0	5.5	-0.3	98.2	x	x
COc1ccc(-n2nc3c(c2NC(=O)C(C)Oc2ccccc2)CS(=O)(=O)C3)cc1 (stereo unspecified)	3.0	0.4	0.0	-5.7	0.2	53.7*	116.6	113.7
COC(=O)C1=C(C)NC(=O)NC1c1ccc2c(c1)OCO2 (stereo unspecified)	-2.2	6.6	-0.2	-5.8	-0.9	94.5	x	x
COc1ccc(-n2nnnc2CNC(=O)c2ccc(S(=O)(=O)N3CCOCC3)cc2)cc1	2.4	5.9	-0.1	-0.4	-0.2	59.7*	107.0	114.3
Cc1nn(CC(=O)NCCC2=CCCCC2)c(C)c1[N+](=O)[O-]	-3.5	0.7	-0.1	5.9	-0.5	116.8	x	x
Cc1ccc(S(=O)(=O)N2CCCC2)cc1C(=O)O	4.5	-2.0	-0.1	-2.5	-0.9	111.0	92.5	93.1
COc1cccc(Cn2nnc(C(=O)NCc3ccc4c(c3)OCO4)c2N)c1	-0.7	3.0	-0.1	u	-0.7	64.1*	102.1	96.1
COCc1cc([C@@H]2C[C@H]3CN(c4ccccc4)C(=O)[C@]34CCCN24)ccc1OC	2.5	6.1	-0.1	0.5	-0.8	114.0	x	x
c1ccc(Cc2c[nH]c3ccccc23)cc1	1.1	4.1	0.2	-3.1	-0.4	107.5	x	x
CC(C)(C)[C@@H]1COC(=O)[C@H](Cc2ccc(F)cc2)CC/C=C\C[C@@H](CC(=O)NCCO)C(=O)N1	4.2	3.6	-0.1	x	-0.3	100.8	x	x
Nc1ccc(N(CCO)CCO)cc1	-0.8	2.5	0.2	5.5	0.2	110.8	x	x
O=C(Nc1ccccc1)/C(=C/c1cccnc1)NC(=O)c1ccco1	-2.6	2.2	0.1	2.6	-0.7	61.8*	113.2	100.7
O=C1c2c(-c3ccc(Br)cc3)noc2CCN1Cc1cn(-c2ccc(Cl)cc2)nn1	x	x	x	x	3.4	x	x	x
COc1cc2c(cc1OC)CN(c1ccc([N+](=O)[O-])cc1Cl)CC2	-0.7	-0.5	0.0	8.7	4.7	101.4	x	x
O=C(COc1ccc(Br)cc1Cl)c1ccc[nH]1	-8.8	-2.6	0.3	2.6	-0.1	112.9	x	x
CCCCn1c(=O)c2c(O)cc(=O)oc2c2ccccc21	-1.4	6.6	0.0	2.3	-1.3	43.3*	115.0	105.4
OCCN(CCO)c1ccc(C(c2ccc(Cl)cc2)c2ccc(N(CCO)CCO)cc2Cl)c(Cl)c1	4.9	-1.8	0.2	3.4	-0.1	61.8*	94.9	96.7
Cc1cccc([C@@H](NC(=O)OC(C)(C)C)C(=O)OC(C)(C)C)c1	-1.5	0.3	0.2	9.1	-0.3	62.1*	102.3	91.2
COC(=O)C[C@@H]1C=C[C@@H](NS(=O)(=O)c2ccccc2OC)[C@@H](CO)O1	x	x	x	x	-0.3	x	x	x
COC(=O)Cc1ccccc1NS(=O)(=O)c1ccc(C)cc1	x	x	x	x	-0.6	x	x	x
CCOC(=O)C1CCN(C(=O)COc2ccc(C(=O)c3ccccc3)cc2)CC1	4.9	x	-0.1	3.4	-0.1	63.5*	93.7	91.6
O=C(CC1CCCCC1)NCCS(=O)(=O)N1CCN(c2ccccc2)CC1	4.2	-2.9	-0.1	1.9	-0.3	64.0*	96.0	107.2
Cc1ccc(-c2nc(N)n(S(C)(=O)=O)n2)cc1	4.9	-0.7	-0.1	-5.2	0.1	65.2*	115.3	108.6
O=C(C1=C[C@H](c2csc3ccccc23)C[C@H](OCCCCO)O1)N1CCN(Cc2ccc3c(c2)OCO3)CC1	3.8	-2.6	0.1	4.0	0.2	91.8	x	x
SMILES	IDE cell inh	IDE cell activ	Efflux pump mplx	HDAC3 inh	TbMetRS inhib	Yeast superoxide	CR mimetic CP	DHE fluor count
COc1ccc(CCNC(=O)COC(=O)CNS(=O)(=O)c2ccc(SC)c([N+](=O)[O-])c2)cc1	3.1	2.5	0.5	1.7	-0.5	151.0	x	x
CCN(CC)C(=O)c1cccc2nc3ccccc3nc12	5.9	7.2	-0.1	4.9	-0.6	81.2	x	x
CCN(Cc1nc2ccccc2c(=O)[nH]1)C(=O)c1cccc(OCc2c(C)noc2C)c1	x	-1.5	x	x	-0.1	x	x	x
CCc1cccc(C)c1NC(=O)c1ccoc1C	-4.1	-1.8	0.0	-3.0	-0.3	64.5*	107.7	104.2
COc1cc(Nc2ncnc(N)n2)cc(OC)c1	-6.7	-3.6	0.0	-2.8	-0.3	59.4*	104.8	109.8
CC1Cc2ccccc2N1C(=O)C1CC(=O)N(c2ccccc2)C1 (stereo unspecified)	-1.8	5.0	-0.3	-0.1	-0.6	95.1	x	x
CN(C)c1ncnc2c1ncn2[C@H]1CN(Cc2ccc3c(c2)OCO3)C[C@@H](CO)O1	x	x	x	x	-0.3	x	x	x
c1cnc2c(c1)ccc1cccnc12	0.3	0.3	-0.1	2.7	0.1	63.7*!	88.9	105.1
O=C(CN1C(=O)COc2ccccc21)N(Cc1ccccc1)Cc1ccccn1	3.6	1.0	0.0	-2.4	-0.8	111.0	x	x
CCN(CC)S(=O)(=O)c1ccc(N2CCCC2)c(NC(=O)Cc2ccc(OC)cc2)c1	-2.1	0.4	0.0	-1.3	0.0	97.6	105.0	93.2
CN(C)CCCNC(=S)N(Cc1cccs1)Cc1cc2cc3c(cc2[nH]c1=O)OCCO3	-0.8	-2.7	0.0	5.2	0.3	98.8	x	x
Cc1cc(OCC(=O)N(C)C2CCCCC2)cc(C)c1Cl	3.1	5.2	0.2	6.9	0.2	55.6*	100.6	95.8
CC(C)CNC(=S)NNC(=O)c1csc2c1CCC(C)C2 (stereo unspecified)	-1.0	0.1	-0.5	0.1	0.0	59.1*	90.8	89.2
COc1ccc(CC(=O)Nc2cc(S(=O)(=O)N3CCOCC3)ccc2N2CCCC2)cc1OC	6.4	5.3	-0.1	u	-0.3	93.3	84.1	91.7
O=[N+]([O-])c1ccc(S(=O)Cc2ccccc2)c([N+](=O)[O-])c1 (stereo unspecified)	x	-3.4	x	x	-0.3	x	x	x
CCCOC(=O)CSc1nnc(-c2cc(OC)c(OC)c(OC)c2)o1	4.4	7.4	0.2	5.6	-0.1	91.9	97.5	112.0
O=C(NCCC1=CCCCC1)c1c(O)nc2ccccn2c1=O	2.0	4.0	0.1	0.7	-0.4	63.8*	84.7	94.2
Cc1nc(C)c(C(=O)O)c(-c2ccsc2)c1C(=O)O	-2.9	x	0.0	0.3	2.6	60.9*	102.6	90.5
COc1cccc(-c2cc3nc(-c4ccccc4)cc(=O)n3[nH]2)c1	2.3	-0.6	0.0	-32.7	-0.8	88.8	91.1	96.5
